ChEMBL document CHEMBL1149605, “A para-amino substituent on the D-ring of green tea polyphenol epigallocatechin-3-gallate as a novel proteasome inhibitor and cancer cell apoptosis inducer” (Bioorg Med Chem, 2007)
pIC50: −log10 of the molar value. The source made the active and inactive calls. No cut-off for these calls is given here.

Tests used:
[1] = system: Raji; experiment: Inhibition of chymotrypsin like activity of 20S proteasome in leukemia Raji B cells at 25 uM after 4 hrs; assay type: cell-based; details: Homo sapiens
Summary of the method: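 Raji B cells treated with 25 μM compound for 4 h, then harvested and lysed. Whole-cell extract (10 μg) incubated with 40 μM Suc-Leu-Leu-Val-Tyr-AMC in 50 mM Tris-HCl pH 8 at 37 °C for 2.5 h. Free AMC read by fluorescence at 380 nm excitation and 460 nm emission.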

[2] = Inhibition of chymotrypsin like activity of 20S proteasome; set-up: species or system Homo sapiens
Summary of the method: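 Purified rabbit 20S proteasome (35 ng) incubated with the fluorogenic substrate Suc-Leu-Leu-Val-Tyr-AMC (40 μM), with or without compound. Chymotrypsin-like activity was read as substrate hydrolysis.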

[3] = system: Raji; experiment: Inhibition of chymotrypsin like activity of 20S proteasome in leukemia Raji B cells at 25 uM after 24 hrs; assay type: cell-based; details: Homo sapiens
Summary of the method: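 Raji B cells dosed at 25 μM for 4 or 24 h, then harvested and lysed. Whole cell extract (10 μg) incubated with Suc-Leu-Leu-Val-Tyr-AMC (40 μM) in 50 mM Tris-HCl pH 8 at 37 °C for 2.5 h. Released AMC read at ex 380/em 460 nm.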

[4] = system: Raji; experiment: Increase in ubiquitinated protein bax level in leukemia Raji B cells after 4 hrs; assay type: functional; details: for Activity: Homo sapiens, TDE = time-dependent effect
Summary of the method: (§1)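 Raji B cells (RPMI, 10% FBS, 37 °C, 5% CO2) exposed to DMSO solvent or 25 μM compound for 4 or 24 h. Whole cell extracts immunoblotted with antibodies to IκB-α, p27, Bax and ubiquitin, with actin as loading control, and quantified by densitometry.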

[5] = system: Raji; experiment: Increase in ubiquitinated protein p27 level in leukemia Raji B cells after 4 hrs; assay type: functional; details: for Activity: Homo sapiens, TDE = time-dependent effect; summary of the method: as §1
[6] = system: Raji; experiment: Induction of cell death in leukemia Raji B cells at 25 uM after 24 hrs; assay type: functional, Homo sapiens
Summary of the method: (§2)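 Raji B leukaemia cells grown in RPMI with 10% FBS, penicillin and streptomycin at 37 °C under 5% CO2. Treated with 25 μM compound or DMSO solvent for 24 h. Death scored by trypan blue dye exclusion: blue cells and cells with apoptotic morphology (shrinking, blebbing) on phase-contrast microscopy counted as dead.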

[7] = system: Raji; experiment: Increase in ubiquitinated protein IkBalpha level in leukemia Raji B cells after 4 hrs; assay type: functional; details: for Activity: Homo sapiens; summary of the method: as §1
[8] = system: Raji; experiment: Increase in cell death in leukemia Raji B cells at 25 um after 24 hrs; assay type: functional, Homo sapiens; summary of the method: as §2
[9] = system: 20S proteasome (Oryctolagus cuniculus); experiment: Inhibition of chymotrypsin like activity of 20S proteasome at 50 uM
[10] = system: Raji; experiment: Effect on apoptosis in leukemia Raji B cells assessed as increase in caspase 3 activation after 24 hrs; assay type: functional, Homo sapiens
Summary of the method: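 Raji B cells (RPMI, 10% FBS, 37 °C, 5% CO2) given 25 μM compound for 4 or 24 h, then harvested and lysed. Lysates incubated with Ac-DEVD-AMC (40 μM) for 2.5 h; caspase-3 activity read from fluorogenic substrate cleavage.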

[11] = system: Raji; experiment: Increase in ubiquitinated protein p27 level in leukemia Raji B cells after 24 hrs; assay type: functional, cell-based; details: Homo sapiens; summary of the method: as §1
[12] = system: Raji; experiment: Increase in ubiquitinated protein IkBalpha level in leukemia Raji B cells after 24 hrs; assay type: functional, cell-based; details: Homo sapiens; summary of the method: as §1
[13] = system: Raji; experiment: Increase in ubiquitinated protein bax level in leukemia Raji B cells after 24 hrs; assay type: functional, cell-based; details: Homo sapiens; summary of the method: as §1
[14] = system: Raji; experiment: Induction of apoptosis in leukemia Raji B cells assessed as PARP1 ceavage after 24 hrs; assay type: functional, cell-based; details: Homo sapiens
Summary of the method: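 Raji B cells were treated with DMSO or 25 μM compound for 4 or 24 h. Whole cell extracts were immunoblotted with a polyclonal anti-PARP antibody to detect apoptosis-specific PARP cleavage, with densitometric quantification.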

SMILES	pIC50 [2]	inhibition [3] [%]	Activity [4]	Activity [5]	Activity [6] [%]	Activity ([7]; TDE = time-dependent effect)	Fold change [8]	inhibition [9] [%]	Fold change [10]	Activity [11]	Activity [12]	Fold change [4]	Fold change [5]	Activity [13]	Activity [14]	other results
O=C(O[C@@H]1Cc2c(O)cc(O)cc2O[C@@H]1c1cc(O)c(O)c(O)c1)c1cc(O)c(O)c(O)c1 [EPIGALOCATECHIN GALLATE]	6.70	10	–	–	–	–	–	–	–	–	–	–	–	–	–	inhibition [1]: 4%
Nc1ccc(C(=O)O[C@@H]2Cc3c(O)cc(O)cc3O[C@@H]2c2cc(O)c(O)c(O)c2)cc1	6.08	–	tde	tde	10	tde	–	–	–	–	–	–	–	–	–	–
CC(=O)Oc1cc(OC(C)=O)c2c(c1)O[C@H](c1cc(OC(C)=O)c(OC(C)=O)c(OC(C)=O)c1)[C@H](OC(=O)c1ccc(NC(=O)OC(C)(C)C)cc1)C2	–	65	–	–	–	–	5	< 20	5.5	Active	Active	3.5	2.1	Active	Active	Fold change [7]: 1.4
CC(C)(C)OC(=O)Nc1ccc(C(=O)O[C@@H]2Cc3c(O)cc(O)cc3O[C@@H]2c2cc(O)c(O)c(O)c2)cc1	5.41	–	tde	tde	10	tde	–	–	–	–	–	–	–	–	–	–
CC(=O)Oc1cc(OC(C)=O)c2c(c1)O[C@H](c1cc(OC(C)=O)c(OC(C)=O)c(OC(C)=O)c1)[C@H](OC(=O)c1cc(OC(C)=O)c(OC(C)=O)c(OC(C)=O)c1)C2	–	–	–	–	–	–	–	< 20	–	–	–	–	–	–	–	–
CC(=O)Oc1cc(OC(C)=O)c2c(c1)O[C@H](c1cc(OC(C)=O)c(OC(C)=O)c(OC(C)=O)c1)[C@H](OC(=O)c1ccc(N)cc1)C2	–	39	–	–	–	–	3.5	< 20	4.7	Active	Active	3.3	2	Active	Active	Activity [7]: inactive
